The test system of one assay is A549. Kind of assay: Antiproliferative activity against human A549 cells after 72 hrs by MTT assay. The class given is functional, cell-based. The settings on record: A549, 72 h.
The next assay relates to A-431. Briefly: Antiproliferative activity against human A431 cells after 72 hrs by MTT assay. As to conditions: A-431, 72 h. In kind it is functional, cell-based. The method in brief: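 A431 cells seeded in 96-well plates and held 24 h at 37 °C before exposure, with cell numbers set so controls stay in exponential growth. Compounds at final 100.0, 10.0, 1.0 and 0.1 μM for 72 h. MTT (5 mg/ml in PBS) added for 4 h, formazan pelleted and dissolved in DMSO, OD 570 nm. Three experiments in triplicate; IC50 from inhibition ratios.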
For orientation: Tetrazolium assays rely on reduction of a dye to a coloured formazan, in cell work by metabolically active cells.

The target in assay [1] is Epidermal growth factor receptor (Homo sapiens, UniProt P00533). Kind of assay: Inhibition of EGFR in shed membrane vesicles of human A431 cells using poly-Glu-Tyr as substrate after 30 mins by ELISA. The class given is cell membranes, A-431.
Epidermal growth factor receptor, sequence (P00533 whole entry): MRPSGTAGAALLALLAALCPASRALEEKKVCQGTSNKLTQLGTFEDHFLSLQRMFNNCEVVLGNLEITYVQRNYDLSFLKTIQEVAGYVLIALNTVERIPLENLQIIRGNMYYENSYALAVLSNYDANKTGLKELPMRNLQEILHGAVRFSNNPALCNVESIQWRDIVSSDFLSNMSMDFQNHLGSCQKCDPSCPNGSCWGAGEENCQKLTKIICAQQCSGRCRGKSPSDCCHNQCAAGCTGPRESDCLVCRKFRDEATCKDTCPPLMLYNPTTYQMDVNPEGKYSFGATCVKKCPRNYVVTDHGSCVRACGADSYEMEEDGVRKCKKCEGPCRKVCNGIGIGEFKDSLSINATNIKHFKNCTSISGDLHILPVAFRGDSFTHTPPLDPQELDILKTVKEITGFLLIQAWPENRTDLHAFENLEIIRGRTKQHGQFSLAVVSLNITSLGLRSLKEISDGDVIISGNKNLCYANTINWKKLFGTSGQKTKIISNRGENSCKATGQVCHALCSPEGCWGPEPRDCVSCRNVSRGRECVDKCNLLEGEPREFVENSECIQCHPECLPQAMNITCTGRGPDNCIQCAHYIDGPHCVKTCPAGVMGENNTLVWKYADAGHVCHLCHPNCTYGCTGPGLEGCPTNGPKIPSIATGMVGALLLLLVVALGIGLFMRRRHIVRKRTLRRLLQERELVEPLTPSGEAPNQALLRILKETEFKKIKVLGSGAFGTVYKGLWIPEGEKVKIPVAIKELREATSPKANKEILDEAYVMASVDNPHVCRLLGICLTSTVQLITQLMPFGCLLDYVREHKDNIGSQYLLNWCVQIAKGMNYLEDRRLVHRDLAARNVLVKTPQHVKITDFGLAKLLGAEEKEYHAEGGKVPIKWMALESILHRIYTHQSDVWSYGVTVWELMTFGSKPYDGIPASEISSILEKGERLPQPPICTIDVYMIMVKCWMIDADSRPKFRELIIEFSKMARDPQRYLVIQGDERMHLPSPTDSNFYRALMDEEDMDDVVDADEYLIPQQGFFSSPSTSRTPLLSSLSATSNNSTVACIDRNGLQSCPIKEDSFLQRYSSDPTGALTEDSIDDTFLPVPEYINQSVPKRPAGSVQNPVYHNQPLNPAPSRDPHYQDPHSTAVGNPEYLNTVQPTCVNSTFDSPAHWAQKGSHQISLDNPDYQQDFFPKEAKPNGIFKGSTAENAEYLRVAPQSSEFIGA

pIC50: −log10 of the molar value. Where only a bound is given, the exact number is not on record here.

The term pIC50 denotes the IC50 on a negative log10 scale, so that one unit is a factor of ten. With `COc1cc(OC)c2c(=O)n(-c3ccccc3)ccc2c1`, the pIC50 was 4.35 in the assay on A549 and 5.27 in the assay on A-431.

Consider `C#Cc1cccc(-n2ccc3cc(OC)cc(OC)c3c2=O)c1`, for which the pIC50 was 5.45 in assay [1], 4.60 in the assay with A549 and 5.15 in the assay on A-431.

With `COc1cc(OC)c2c(=O)n(-c3ccc(F)c(Cl)c3)ccc2c1`, the pIC50 in assay [1] is 5.26; with A549, 4.75; in the assay with A-431, 5.40.

Consider `COc1cc(OC)c2c(=O)n(-c3cccc(F)c3)ccc2c1`, for which the values for the pIC50 in the assay with A549 and in the assay on A-431 were 4.82 and 5.38, respectively.

In the assay with A-431, `COc1cc(OC)c2c(=O)n(-c3ccc(F)c(F)c3)ccc2c1` showed a pIC50 of 5.42.

Consider `COc1cc(OC)c2c(=O)n(-c3cccc(C(F)(F)F)c3)ccc2c1`, for which the results for the pIC50 in the assay with A549 and in the assay on A-431 were 4.63 and 4.83, respectively.

For `COc1cc(OC)c2c(=O)n(-c3cccc(C(=O)N4CCCCC4)c3)ccc2c1`, the pIC50 in assay [1] was 5.67; with A549, 4.73; with A-431 it was 4.82.

Turning to `COc1cc(OC)c2c(=O)n(-c3cccc(C(N)=O)c3)ccc2c1`, the pIC50 in the assay on A549 was 4.51; with A-431, 4.55.

For `COc1cc(OC)c2c(=O)n(Cc3ccccc3)ccc2c1`, in the assay on A-431, the pIC50 is 5.41.

`C#Cc1cccc(-n2ccc3cc(OC)cc(O)c3c2=O)c1`: the values for the pIC50 (in assay [1]; in the assay on A549; with A-431) were 5.51, 4.80 and 5.35, respectively.

In the assay on A549, `COc1cc(O)c2c(=O)n(-c3ccccc3)ccc2c1` gave a pIC50 of 4.55.

In the case of `COc1cc(O)c2c(=O)n(-c3cccc(C(=O)N4CCCCC4)c3)ccc2c1`, the values for the pIC50 (in assay [1]; in the assay with A549; in the assay with A-431) were 5.86, 4.85 and 5.65, respectively.

As to `COc1cc(O)c2c(=O)n(-c3cccc(C(N)=O)c3)ccc2c1`, the pIC50 in the assay on A549 was 4.61; with A-431 it was 4.82.

In the assay with A-431, `COc1cc(O)c2c(=O)n(Cc3ccccc3)ccc2c1` had a pIC50 of 5.08.

For the compound `COc1cc2c(c(OC)c1)C(=O)N(c1cccc(C(=O)N3CCCCC3)c1)CC2`, the pIC50 in assay [1] is 5.91; with A549, 4.63; with A-431, 4.97.

As for `COc1cc(O)c2c(c1)CCN(c1cccc(C(=O)N3CCCCC3)c1)C2=O`, the pIC50 in assay [1] was 5.93; with A549, 4.88; with A-431, 5.27.

`C=CC(=O)Nc1c(OC)cc(OC)c2c(=O)n(-c3cccc(C(=O)N4CCCCC4)c3)ccc12`: in the assay on A549, the pIC50 is 4.83.

On to `C=CC(=O)Nc1c(OC)cc(O)c2c(=O)n(-c3cccc(C(=O)N4CCCCC4)c3)ccc12`, for which the pIC50 with A549 is 4.83; in the assay on A-431, 5.28.

For the compound `COc1cc(O)c2c(=O)n(-c3cccc(C(=O)N4CCCCC4)c3)ccc2c1NC(=O)Nc1ccc(C(=O)N2CCN(C)CC2)cc1`, the pIC50 in the assay on A549 is under 4.00; in the assay on A-431, 4.71.

For `COc1cc(O)c2c(=O)n(-c3cccc(C(=O)N4CCCCC4)c3)ccc2c1NC(=O)CCN1CCOCC1`, the pIC50 was 4.88 with A549 and 4.94 in the assay with A-431.
